# Sampled rows, rich in hits. Any-hit rate of the full collection: about 1.7%.
# T cell HTS: T cell immune modulators affecting CD8 T cell-vesicle binding. AID 2052. 330,000 tested, 0.068% active. response (vesicle binding), % at 7 µM. 2C CD8+ T cell-vesicle binding, flow cytometry; hits give low values;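 active = response, share of CD8 T cells binding vesicles, and their 90th percentile fluorescence all below set limits, cut at about 80% in these data, passing the limit was not always enough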;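 also: values below 100% mean blocked vesicle binding to the CD8+ T cells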
#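 Benchmarks: naked versus QL9-loaded vesicles / Assay system: purified 2C TCR transgenic mouse naive CD8+ T cells / Technique: high-throughput flow cytometry with anti-B7-1 and anti-CD8 staining / Timing: Cell–vesicle co-incubation 1.5 h at 37 °C, staining 20 min on ice / Read-out: percent CD8+ FL2 mean versus row control / Probe or stimulus: QL9-loaded Drosophila micro-vesicles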
# Vif imaging: inhibitors of HIV Vif; HEK293T cells, Vif self-association by quenched fluorescence, imaging, 24 h; inhibition, % at 7.49 µM; 340,000 tested, 0.35% active; AID 602346; in the data active = inhibition above about 50%, passing the limit was not always enough; inconclusive = no clear call, values can overlap the other calls; inactive = below about 31%
# DSG3 Ab inh: human desmoglein-3 autoantibody binding inhibition; DSG3-coupled beads, scFv-anti-DSG3-GFP binding, flow cytometry; hits give low values; AID 588358; 310,000 tested, 0.48% active; P32926; binding (percent of control), % at 10 µM;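 active = binding more than 3 SD below its plate's average and above zero; inconclusive = below that plate limit but binding exactly zero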;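 also: hits lower antibody fragment binding to DSG3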
# Target sequence (P32926 whole entry, looked up, the tested form may be a part): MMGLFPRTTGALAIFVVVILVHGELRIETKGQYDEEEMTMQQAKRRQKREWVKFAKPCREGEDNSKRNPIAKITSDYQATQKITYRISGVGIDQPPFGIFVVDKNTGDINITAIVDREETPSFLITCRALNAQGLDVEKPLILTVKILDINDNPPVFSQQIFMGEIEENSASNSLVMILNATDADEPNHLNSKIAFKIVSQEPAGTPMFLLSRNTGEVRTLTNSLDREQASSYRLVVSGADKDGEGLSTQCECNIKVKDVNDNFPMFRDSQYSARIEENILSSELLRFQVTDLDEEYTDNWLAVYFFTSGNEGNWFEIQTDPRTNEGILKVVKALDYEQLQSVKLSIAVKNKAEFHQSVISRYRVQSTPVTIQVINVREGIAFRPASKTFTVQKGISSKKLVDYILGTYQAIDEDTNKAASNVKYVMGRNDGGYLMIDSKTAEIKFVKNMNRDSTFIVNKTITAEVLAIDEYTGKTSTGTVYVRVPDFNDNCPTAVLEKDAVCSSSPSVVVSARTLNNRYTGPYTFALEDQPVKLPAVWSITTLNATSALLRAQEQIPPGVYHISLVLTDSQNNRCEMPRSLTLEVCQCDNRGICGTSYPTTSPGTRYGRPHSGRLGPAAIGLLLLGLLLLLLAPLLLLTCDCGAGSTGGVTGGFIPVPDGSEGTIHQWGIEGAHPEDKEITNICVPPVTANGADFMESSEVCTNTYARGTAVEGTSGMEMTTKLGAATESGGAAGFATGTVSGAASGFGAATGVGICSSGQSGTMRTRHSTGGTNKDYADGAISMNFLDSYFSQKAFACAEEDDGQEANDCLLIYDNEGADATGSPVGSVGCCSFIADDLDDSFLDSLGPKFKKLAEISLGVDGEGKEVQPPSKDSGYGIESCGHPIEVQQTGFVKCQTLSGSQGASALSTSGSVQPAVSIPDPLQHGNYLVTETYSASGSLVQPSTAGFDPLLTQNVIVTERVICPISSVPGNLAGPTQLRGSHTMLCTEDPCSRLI
# Myeloid diff MLP: promotes myeloid progenitor differentiation; ER-HoxA9 myeloid progenitors, lysozyme-GFP differentiation, flow cytometry; 360,000 tested, 1% active; calls only at 10 µM;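 active = normalized GFP-positive differentiation at or above the plate's own cutoff, the solvent-only control mean plus 3 SD; inconclusive = no clear call, values can overlap the other calls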;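 also: cells exposed to compound for four days before flow analysis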
# Myeloid diff CP1: compounds promoting myeloid differentiation; shares compounds with Myeloid diff MLP; ER-HoxA9 myeloid progenitors, GFP/Mac1 double-positive flow; calls only; 2,300 tested, 2% active;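 active = share of green or green-and-red cells above 9 and 9% in run 1 or 4 and 3% in run 2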
# GFP autofluor: flagged as fluorescent in myeloid differentiation counter-screen | shares compounds with Myeloid diff MLP | ER-HoxA9 myeloid progenitors, no estrogen, GFP autofluorescence flow cytometry; vehicle wells 0%, positive control 100% | fluorescence response, % (no concentration beside the values) | 2,300 tested, 7.4% active;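 active = over 5% cells positive for green fluorescent reporter, or over 2% positive for both it and APC stain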;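 also: range taken on the double positive population between DMSO and positive control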
# * marks the source's active call; other numbers are inactive results; i = inactive; ? = inconclusive; . = no result shown; + = active, no number.
SMILES,T cell HTS,Vif imaging,DSG3 Ab inh,Myeloid diff MLP,Myeloid diff CP1,GFP autofluor
Cn1c(=O)c2ccccc2n2c(=S)[nH]nc12,i,-4.2,112.3,i,.,.
CCC(=O)N1c2ccccc2NC2=C(C(=O)CC(c3ccco3)C2)C1c1ccco1 (configuration not stated),227.5,-4.1,96.0,i,.,.
CSCC[C@H](NC(=O)C1CCN(S(=O)(=O)c2ccc(C)cc2)CC1)C(=O)NCc1ccco1,962.3,5.9,.,+,i,0.8
COCCNC(=O)C1(C)CCCN(Cc2ccc(Cl)nc2)C1 (configuration not stated),.,.,.,i,.,.
COc1cccc(CN2CCN(CCCc3ccccc3)C(CCO)C2)c1OC (configuration not stated),166.0,-3.4,103.9,i,.,.
CC(=O)C1C(c2ccc(F)c(F)c2)NC(=O)NC1(O)C(F)(F)F (configuration not stated),.,6.3,.,i,i,0.3
CCOc1ccccc1NC(=O)COC(=O)COc1cccc2c1OC(C)(C)C2,.,.,107.9,i,.,.
Cc1cccc(NC(=O)/C(C#N)=C/c2cn(CC(=O)NCc3ccco3)c3ccccc23)c1C,270.0,72.3*,152.7,i,.,.
C[C@@H]1CC=C[C@H]2[C@H]1C(=O)N(Cc1ccccc1)[C@H]2c1ccc(-c2ccoc2)cc1F,239.8,1.5,98.0,i,.,.
Cc1ccc(S(=O)(=O)NCC(=O)OCC(=O)c2cccs2)cc1,272.0,36.9,42.7*,i,.,.
O=C(N/N=C/c1ccco1)c1ccc(OCc2ccccc2)cc1,i,-1.0,.,i,.,.
C[C@@H]1CN([C@H](C)CO)C(=O)c2cc(Br)cnc2O[C@@H]1CN(C)C(=O)c1ccccc1,.,-5.2,.,i,.,.
Cc1nn(Cc2ccc(Cl)cc2Cl)c(C)c1NC(=O)CCl,775.2,-3.9,98.3,i,.,.
Cn1c(=O)oc2cc(S(=O)(=O)N3CCCC(C(=O)NCc4cccs4)C3)ccc21 (configuration not stated),363.8,2.9,108.1,i,i,0.2
O=[N+]([O-])c1ccc(Oc2cccc3cccnc23)c([N+](=O)[O-])c1,242.8,7.8,103.4,+,.,.
CC(C)C(=O)Nc1cccc(S(=O)(=O)c2cccc(NC(=O)C(C)C)c2)c1,275.5,-11.5,105.5,i,i,0.0
O=[N+]([O-])c1ccc(/C=N/Nc2ncccc2[N+](=O)[O-])s1,929.1,14.4,105.0,i,i,0.0
CC(CCc1ccco1)NC(=O)Cn1nc(Cc2ccncc2)c2ccccc2c1=O (configuration not stated),284.9,-0.2,99.8,i,i,0.2
Cc1cccc(C(=O)N2CCC(=O)N(C(COCc3cccc(C(F)(F)F)c3)Cc3ccccc3)CC2)c1 (configuration not stated),488.4,12.2,98.4,+,.,.
COc1ccc(-n2c(SCC(=O)Nc3ccccc3)nc(O)cc2=O)cc1,519.5,-2.5,.,i,.,.
C[C@@H]1ON(C)[C@H]2C[C@H]3c4[nH]c5ccccc5c4CCN3C(=O)[C@@H]12,.,-1.5,100.6,i,.,.
CCN(CC)C(=O)c1cccc(-c2csc(C(C)(O)c3ccc(F)c(F)c3)n2)c1 (configuration not stated),.,.,.,i,.,.
COC(=O)[C@@H](NCc1ccc(OC)c(B(O)O)c1)C(C)C,.,.,108.3,i,.,.
CCN1CCN(S(=O)(=O)c2ccc(Cl)c(C(=O)N(CC)Cc3ccccc3)c2)CC1,.,.,93.0,i,.,.
CCOC(=O)c1c(N)nn(C(=O)c2ccccc2F)c1-c1ccc(OC)cc1,163.0,-6.5,.,i,.,.
SMILES,T cell HTS,Vif imaging,DSG3 Ab inh,Myeloid diff MLP,Myeloid diff CP1,GFP autofluor
COc1ccc(/C=C2\SC(=S)N(NS(=O)(=O)c3ccc(C)cc3)C2=O)c(OC)c1,319.0,-10.8,111.5,i,i,0.0
C[C@H](O)CNC(=O)c1[nH]cnc1C(=O)N[C@@H](C)c1ccccc1,.,-9.2,.,i,.,.
N#CCSc1ccccc1NC(=O)COC(=O)CCNC(=O)c1ccc([N+](=O)[O-])cc1,.,-2.6,115.6,+,i,41.1*
COc1ccccc1Oc1nnnn1-c1ccc(C(N)=O)cc1,455.3,.,104.8,i,i,0.6
O=c1cc(-c2ccccc2Cl)oc2c(Br)ccc(O)c12,925.4,.,96.5,+,i,0.4
CC1=NN(C(C#N)c2ccc(F)cc2)C(C)(C)C1 (configuration not stated),174.3,11.2,95.1,+,i,0.3
COc1ccc(S(=O)(=O)NCCOc2ccc(Cl)cc2)cc1,194.7,6.6,90.7,i,.,.
CC(NS(=O)(=O)c1ccc2[nH]c(=O)[nH]c2c1)c1ccc(F)cc1 (configuration not stated),.,3.3,104.7,i,.,.
CCN1C(=O)[C@H]2[C@H]3CN=C(SCc4ccccc4)N3[C@@](Cc3ccccc3)(C(=O)OC)[C@H]2C1=O,.,-1.5,105.5,i,i,0.8
CC(C)C/C(O)=C/c1nc2cc(Cl)ccc2oc1=O,89.3,11.5,86.4,i,i,0.9
Oc1ccc(-c2cnc(-c3ccc(O)cc3)nc2)cc1,273.9,35.6,110.2,i,.,.
CCC(C)NC(=O)C1CCC(=O)N(c2ccc3c(c2)OCO3)C1c1ccc(OC)cc1 (configuration not stated),406.2,4.9,107.5,i,.,.
CCOc1ccccc1CN(Cc1ccco1)S(=O)(=O)c1ccc(-n2cnnn2)c(OC)c1,.,-6.0,96.1,+,i,0.0
C/C=C(\C)C(=O)O[C@H](c1cc2ccc(=O)oc2cc1OC)[C@@H](O)C(C)(C)O,i,-2.4,95.5,i,.,.
COc1ccc(-c2cnc(C(N)=O)c(=O)[nH]2)cc1,.,2.4,111.1,i,.,.
CN(C)C(=O)c1ccc(NC(=O)COc2cccc3c2OC(C)(C)C3)cc1,.,-4.5,98.8,i,.,.
COc1ccc(/C=C2\CCCCC2=O)cc1,981.3,-3.0,104.8,i,.,.
COc1cccc(/C=N/NC(=O)c2ccc3nc[nH]c3c2)c1O,213.2,-1.9,97.8,i,.,.
Cc1ccc(NC2=NCCCCC2)cc1C,210.1,10.9,106.6,+,i,0.0
CC(=O)N1CN(C2CCCC2)Cc2c1sc1c2CCCC1,204.3,-4.2,.,i,i,0.0
CCS(=O)(=O)c1nc(S(=O)(=O)c2ccc(Cl)cc2)c(N2CCOCC2)s1,252.4,5.8,100.6,i,i,0.0
COc1ccc(NC(=O)C2(C)Cc3c(-c4ccc5c(c4)OCO5)ccnc3O2)cc1OC (configuration not stated),.,-6.9,.,i,.,.
CC(C)OC(=O)c1cc(C(=O)c2cc(Br)ccc2O)coc1=N,264.2,-12.1,102.8,i,.,.

# Screening results deposited in PubChem by several laboratories.
